Screens: PubChem, several laboratories
Calb FLC: affects C. albicans growth with fluconazole; 300,000 compounds, 0.57% hits; C. albicans CaCi-2 (fluconazole-resistant clinical isolate) + fluconazole, Alamar Blue growth, 48 h; growth inhibition, % (no concentration beside the values);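 active = growth inhibition above about 58% in most replicates, limit read from the data, passing the limit was not always enough; inconclusive = exactly half the replicates above a set limit; inactive = most replicates below a set limit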;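 also: all wells also contain fluconazole at 8 µg/ml as a sub-toxic cotreatment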
ATG4B inh: blocks human ATG4B protease cleavage of LC3 substrate | Q9Y4P1 | ATG4B cleavage of LC3-PLA2, NBD-HPC fluorescence, 1 h | inhibition, % at 8.33 µM | 340,000 compounds, 0.51% hits | AID 504462; in the data active = inhibition above about 40%
NLRP3 yeast inh: NALP3 inhibition in yeast. 330,000 compounds, 0.39% hits. inhibition, % at 10 µM. Yeast reconstituted NLRP3/ASC/caspase-1, beta-gal luminescence, 24 h;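 active = inhibition of 50% or more; inactive = inhibition below 50%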
UCH37 inh: inhibitors of human deubiquitinating enzyme UCH37 | Q9Y5K5 | purified proteasome/UCH37, Ub-AMC cleavage fluorescence | inhibition, % (test concentration not listed) | 330,000 compounds, 0.33% hits | AID 588478;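 active = mean inhibition over replicate wells above about 20%, limit read from the data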
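Material: human UCH37 enzyme supplied as purified proteasome complex / Amount: 0.15 nM proteasome as dispensed / Buffer or medium: pH 7.4 Tris-HCl (50 mM) with ovalbumin, ATP-MgCl2, DTT / Times: preincubation 30 min, reaction 25 min, room temperature / Technique: AMC fluorescence from Ub-AMC cleavage, excitation 355 nm, emission 460 nm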
ALR inh: human ALR oxidase inhibition via reduced H2O2 | P55789 | purified ALR, DTT oxidation, H2O2 HRP-luminol luminescence | inhibition, % (no concentration beside the values) | 290,000 compounds, 3.8% hits | AID 485317;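 active = mean replicate inhibition above about 79%, with every replicate also reaching it, limit read from the data; inconclusive = only one of the two criteria met; inactive = mean below limit and not every replicate reaching it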
Target sequence (P55789 whole entry, looked up): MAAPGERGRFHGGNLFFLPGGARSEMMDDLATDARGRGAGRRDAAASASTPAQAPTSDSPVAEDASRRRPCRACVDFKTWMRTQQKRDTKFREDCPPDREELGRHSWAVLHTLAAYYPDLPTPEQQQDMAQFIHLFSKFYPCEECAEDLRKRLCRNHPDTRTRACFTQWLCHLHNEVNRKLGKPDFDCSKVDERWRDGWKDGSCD
NALP1 inh: blocks the NALP1 inflammasome reconstituted in yeast | inhibition, % at 10 µM | AID 2071 | S. cerevisiae NALP1/ASC/caspase-1 growth, X-gal OD620, 72 h | 280,000 compounds, 0.61% hits; in the data active = inhibition mostly above about 24%, no sharp cut-off; inactive = mostly below about 32%
Large screens that a line does not name were inactive. Most compounds without a hit are left out; they make up all but 4.8% or so of the library.

CSc1cccc(NC(=S)N2CCC(c3ccccc3)C2)c1 (centres undefined)	none (no result: ALR inh)
COc1ccc(C2SCC(=O)N2c2c(C)n(C)n(-c3ccccc3)c2=O)cc1 (centres undefined)	none
Cc1cc(=O)[nH]c(SCC(=O)Nc2nc3ccccc3s2)n1	ALR inh 99
CCC1CCCC1=NNC(=O)c1cc(C)[nH]n1 (centres undefined)	none (no result: Calb FLC, ATG4B inh, NLRP3 yeast inh, ALR inh, NALP1 inh)
CC(=NN1CCCCC1)c1ccccc1O	none (no result: Calb FLC, ATG4B inh, NLRP3 yeast inh, ALR inh, NALP1 inh)
CC(C)Oc1ccc(CSC(=N)N)cc1	ALR inh 98
Oc1ccc(C2=NNC(=NCc3ccc4c(c3)OCO4)SC2)c(O)c1	ALR inh 95.4 (no result: NALP1 inh)
CC(=NNC(=O)CCC1C(=O)NN=C1C)c1ccc(Cl)cc1 (centres undefined)	none (no result: Calb FLC, ATG4B inh, NLRP3 yeast inh, ALR inh, NALP1 inh)
Cc1ccc(NCc2nc3ccccc3n2C)c(C)c1	ALR inh 98
O=C(CSc1nnc(-c2cccnc2)n1Cc1ccco1)c1ccc2ccccc2c1	none
COc1ccc(C=NNC(=O)CCC(=O)Nc2ccc(Br)cc2)c(OC)c1	none (no result: Calb FLC, ATG4B inh, NLRP3 yeast inh, ALR inh, NALP1 inh)
C[N+](C)=C1SCC(C)(C=NO)S1 (centres undefined)	none (no result: Calb FLC, ATG4B inh, NLRP3 yeast inh, ALR inh, NALP1 inh)
CN1CCN(C(=O)C2=C[C@@H](C3CCCCC3)C[C@@H](OCc3ccc(CO)cc3)O2)CC1	NALP1 inh 24.3
Cc1cccn2cc(CNc3ccccc3)nc12	ALR inh 98
O=c1oc2c3c4c(cc2s1)CCCN4CCC3	ALR inh 99
COc1ccc(C(C)=NN2CCCCC2)c(O)c1	none (no result: Calb FLC, ATG4B inh, NLRP3 yeast inh, ALR inh, NALP1 inh)
COc1ccc(N2CCN(C(=O)Nc3ccccc3C)CC2)cc1	none
S=c1[nH]nc(COc2ccccc2)n1N=Cc1ccccc1Br	none (no result: Calb FLC, ATG4B inh, NLRP3 yeast inh, ALR inh, NALP1 inh)
O=C(CCCl)N(Cc1nc2ccccc2c(=O)[nH]1)Cc1cccs1	Calb FLC 56.2
CC(=O)c1c(-c2ccc(Cl)cc2)c2ccccc2[nH]c1=O	none
CCC(/C=N/NC(=O)C(N)=O)CC	ALR inh 98.1 (no result: UCH37 inh)
COC(CN(C)C(=O)c1ccc2c(c1)NC(=O)c1ccccc1S2)OC	Calb FLC 119.6
CC1CCC2(CC1)SCC(=O)N2c1ccc(F)cc1 (centres undefined)	ALR inh 99 (no result: NALP1 inh)
CN1C[C@@H](c2ccc(Cl)c(Cl)c2)[C@@]2(COc3ccccc3C2=O)[C@@]12C(=O)Nc1ccccc12	none (no result: Calb FLC, ATG4B inh, NLRP3 yeast inh, ALR inh, NALP1 inh)
CC(=NNC(=O)c1cc(C)oc1C)c1ccc2ccccc2c1	none (no result: Calb FLC, ATG4B inh, NLRP3 yeast inh, ALR inh, NALP1 inh)
COc1ccc(C=Nn2cncn2)cc1CSc1ccccn1	none (no result: Calb FLC, ATG4B inh, NLRP3 yeast inh, ALR inh, NALP1 inh)
Cc1ccc2nc(C)c(C(=O)NN=Cc3cccs3)cc2c1	none (no result: Calb FLC, ATG4B inh, NLRP3 yeast inh, ALR inh, NALP1 inh)
CC(C)(C)C1CCC2(CC1)SCC(=O)N2c1ccccc1 (centres undefined)	none
Cc1cc(C)nc(SCC(=O)Nc2ccc(N3CCOCC3)cc2)n1	ALR inh 98.2
Cc1cc(C(=O)N2CCN(c3ccc(F)cc3)CC2)on1	ALR inh 97
Cc1cccc(-n2c(Cc3ccccc3)n[nH]c2=S)c1	none
COc1ccc2nc(S(=O)Cc3ncc(C)c(OC)c3C)[nH]c2c1 (centres undefined)	ALR inh 97.6 (no result: Calb FLC)
Cc1cc(O)c2c(=NN)c(-c3csc(C)n3)coc2c1	none (no result: Calb FLC, ATG4B inh, NLRP3 yeast inh, ALR inh, NALP1 inh)
O=[N+]([O-])c1ccc(CNc2ccc(Cl)cc2)s1	ALR inh 81.2 (no result: NALP1 inh)
COc1cc(-c2n[nH]c(=S)n2C(C)c2ccccc2)cc(OC)c1OC (centres undefined)	ALR inh 92.7
Brc1ccc(CSc2nnc(-c3ccccn3)n2Cc2ccco2)cc1	ATG4B inh 50.1
CN(C)CCCSc1nc2ccccc2s1	ALR inh 98.6
COc1ccc(C=Nn2cnnc2)cc1Br	none (no result: Calb FLC, ATG4B inh, NLRP3 yeast inh, ALR inh, NALP1 inh)
O=C1C(=O)N(c2ccc(O)cc2)C(c2ccccc2[N+](=O)[O-])/C1=C(\O)c1ccccc1 (centres undefined)	ALR inh 84.9
Cc1[nH]c2ccccc2c1-c1csc(NC(=O)CSCC(=O)O)n1	ALR inh 100
CCOC(=O)c1ccc(NC(=O)COc2ccc(S(=O)(=O)NC(C)CC)cc2)cc1 (centres undefined)	NALP1 inh 28.3
CS(=O)(=O)Nc1ccc(-c2n[nH]c(=S)n2-c2ccccc2)cc1	ALR inh 97
Cc1oc(-c2ccc(Cl)cc2)nc1CS(=O)CC(=O)NCc1cccs1 (centres undefined)	ALR inh 99.1
CC(C=NNC(=O)c1ccccc1F)c1ccccc1 (centres undefined)	none (no result: Calb FLC, ATG4B inh, NLRP3 yeast inh, ALR inh, NALP1 inh)
